# MT1-MMP act inh: blockers of MT1-MMP proenzyme processing, primary screen, HT1080 RFP-PRO-GFP cells, GFP/RFP fluorescence; GFP/RFP ratio change, % at 20 µM; AID 651647, 2012; GFP/RFP ratio fluorescence, overnight; percent of plate control window, DMSO zero; actives 0.061% (n = 360,000);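 active = GFP/RFP ratio change of at least 30% with cell ATP level not reduced by more than half and red fluorescence within 50% of control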
#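 Compound: 20 µM single dose, 1% DMSO / System: HT1080 RFP-PRO-GFP cells / Controls: DMSO and RFP-L50D-GFP cell wells / Read-out basis: GFP/RFP fluorescence ratio / Schedule: overnight compound exposure at 37 °C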
# TbMetRS inhib: T. brucei MetRS inhibitors, primary screen, biochemical, luminescence; actives 0.4% (n = 360,000); purified T. brucei MetRS, ATP depletion, Kinase-Glo luminescence; inhibition, % at 11.9 µM; methionyl-tRNA synthetase (Trypanosoma brucei brucei);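 active = inhibition above a per-plate cutoff of the control wells' mean inhibition plus 3 SD, cut at about 5.5% in these data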
#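 Material: parasite MetRS enzyme / Replication: singlicate, one well per compound / Signal: luminescence of leftover ATP / Schedule: 2 h aminoacylation at 25 °C after 15 min preincubation / Medium: HEPES-MgCl2-KCl buffer plus DTT, spermine, BSA, pyrophosphatase / Doses: 11.9 µM single point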
# SKN-1 block: suppressors of acrylamide-induced Pgst-4::GFP reporter in worms, primary screen, SKN-1 inhibitor project, whole organism, uHTS, GFP/RFP fluorescence ratio, strain VP596; AID 624304, 2012; actives 0.49% (n = 360,000); inhibition, % at 21.8 µM; C. elegans VP596 Pgst-4::GFP/RFP ratio, 24 h;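 active = interference check ratio from 0.5 to 1.5 plus GFP to RFP signal ratio inhibition reaching or exceeding a fixed threshold, cut at about 30% in these data, passing the limit was not always enough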
# Rin1-Abl PPI inh: inhibitors of Rin1-Abl protein binding, primary screen, biochemical, TR-FRET | inhibition, % at 7.35 µM | actives 0.4% (n = 360,000) | AID 588664, 2011 | Tyrosine-protein kinase ABL1 (Homo sapiens) + Ras and Rab interactor 1 (Homo sapiens), …; in the data active = inhibition above about 5%, passing the limit was not always enough
# Arr AP2 block: inhibitors of beta-arrestin/AP2 binding, primary screen, biochemical, GPCR trafficking, flow cytometry | FITC-arrestin peptide / GST-AP2 beads; AP2 beta2 appendage carries R879A mutation | inhibition, % at 10 µM | actives 0.31% (n = 340,000);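 active = inhibition above a set limit, near 3 SD of compounds lacking own fluorescence, cut at about 54% in these data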
#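 Test system: GST-tagged AP2 beta2-adaptin appendage (R879A) on 4 µm glutathione beads; also added: fluorescein-tagged arrestin peptide at 50 nM final; timing: 12 min plus 1 h, RT; signal: flow cytometry, FL1 (488/535 nm); read-out: percent drop in bead-associated FITC signal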
# Numbers stand for hits; n = inactive; x = no result given. Compounds with a hit are over-represented: about 1.6% of the library has one in this group of screens.
SMILES,MT1-MMP act inh,TbMetRS inhib,SKN-1 block,Rin1-Abl PPI inh,Arr AP2 block
COc1ccc(CC(=O)N2CCC3(CC2)NCCc2[nH]cnc23)cc1,n,n,n,n,n
N#Cc1c(N)oc(-c2ccc3c(c2)OCO3)c1-c1ccc2c(c1)OCO2,n,n,43,n,n
CS(=O)(=O)N1N=C(c2ccc(Br)cc2)CC1c1ccc2c(c1)OCO2 (stereo not given),n,n,n,n,n
Cc1c(NC(=O)/C(C#N)=C/c2ccc(-c3cccc(Cl)c3)o2)c(=O)n(-c2ccccc2)n1C,n,n,n,n,n
CC(=O)N(C(C)=O)c1ccc(Oc2ccc(Oc3ccc(N(C(C)=O)C(C)=O)cc3)cc2)cc1,n,n,n,n,x
CN(N=Cc1ccc([N+](=O)[O-])cc1)c1ccccn1,n,n,48,n,x
Cn1ncc2c(NCCc3ccccc3)nc(Cl)nc21,n,n,35,n,n
Cc1ccccc1NC(=O)C1COc2ccccc2O1 (stereo not given),n,n,n,n,n
O=C(Nc1ccc2nc(-c3ccccc3)oc2c1)c1ccco1,n,n,75,n,n
Cc1ccccc1S(=O)(=O)NC(=O)C1(C)CCN1C(=O)CC(c1ccccc1)c1ccccc1 (stereo not given),n,n,n,n,x
O=C(Nc1ccc2c(c1)Cc1ccccc1-2)c1ccco1,n,n,72,n,n
Fc1ccc(-c2nnn(Cc3nc4ccccc4s3)n2)cc1,n,n,37,n,n
CCN1CCCSC1=S,n,n,n,n,x
[O-]/[N+](=C\c1ccco1)c1ccc(Cl)cc1,n,n,36,n,n
COc1ccccc1C1CN(c2ccc(F)cc2F)N=C1c1cccs1 (stereo not given),n,n,44,n,n
COc1cccc(-c2cccc(NC(=O)C3CCN(CC4CCOC4)CC3)c2)c1 (stereo not given),n,n,46,n,n
CCC(C(=O)N(C(C)C)C(C)C)c1ccccc1 (stereo not given),n,n,37,n,n
Cn1cnc(S(=O)(=O)N2CCCC(c3cc(C(=O)Nc4ccc(F)c(Cl)c4)no3)C2)c1 (stereo not given),n,n,n,n,x
CCN(CC(=O)Nc1ccccc1C(F)(F)F)C(=O)C1CC(=O)N(Cc2ccccc2)C1 (stereo not given),n,n,35,n,n
CC1=C2C3OC(=O)C(C)C3CCC2(C)C=CC1=NO (stereo not given),n,n,n,n,n
CCOC(=O)N1CCN(C(=O)C[C@@H]2C[C@@]3(C(=O)OCC)CCC=C3N(Cc3cccc4ccccc34)C2=O)CC1,n,n,n,x,x
CCOc1ccc(N(C(=O)Cn2nnc3ccccc32)C(C(=O)NC(C)(C)CC)c2cccn2C)cc1 (stereo not given),n,n,n,n,n
N=C(N)SCc1ccc(Cl)cc1Cl,n,n,n,n,n
CS(=O)(=O)c1cc(C(=O)O)cc(NCc2ccccc2)c1Oc1ccccc1,n,n,n,n,x
O=C(COc1ncnc2c(Cl)cc(Cl)cc12)N1CCCCC1,n,n,30,n,n
SMILES,MT1-MMP act inh,TbMetRS inhib,SKN-1 block,Rin1-Abl PPI inh,Arr AP2 block
CC1=NN(c2cccc(Cl)c2)C(=O)C1,n,n,n,32,n
O=C(CSc1nc(-c2ccco2)cc(C(F)(F)F)n1)NC1CCCCCCC1,n,n,37,n,n
Cc1ccc(OCCCNC2CCCC2)cc1,n,n,n,n,n
O=C(/C(=N/N=C/c1ccc(O)c(O)c1O)c1ccccc1)c1ccccc1,n,n,n,12,n
NC(=O)C1CCN(C(=O)c2ccc3c(c2)S(=O)(=O)c2ccccc2C3=O)CC1,n,n,n,n,n
Cc1cc2ccccc2n1CCNC(=O)C(C)C,n,n,53,n,n
CCOC(=O)C1CCN(C(=O)c2ccc3c(c2)S(=O)(=O)c2ccccc2C3=O)CC1,n,n,36,n,n
O=C(CN1CCCC1)Nc1sc2c(c1C(=O)Nc1ccc(Br)cc1)CCC2,n,n,38,n,n
N#Cc1cccc(OC(=O)C2CCN(C(=O)c3ccc(F)cc3)CC2)c1,n,n,n,n,x
CN(C)CC(O)c1ccc(C=Cc2ccc(Cl)cc2)cc1 (stereo not given),n,n,53,n,n
O=C(CN1C2=NCCCN2c2ccccc21)c1cccc(Br)c1,n,n,n,n,n
Cc1ccc(NC(=O)COc2ccccc2)cc1Cl,n,n,n,n,n
Clc1ccc(NN(Cc2ccncc2)c2ccc(Cl)cc2)cc1,n,n,n,n,x
Cc1cccc(C)c1NC(=O)NS(=O)(=O)c1ccccc1,n,n,n,n,x
COC(=O)C1=C(C)N(CCCC(=O)O)C(=O)NC1c1cc2c(cc1[N+](=O)[O-])OCO2 (stereo not given),n,n,n,n,n
c1ccc(NCCC2OCC3(CO2)COC(CCNc2ccccc2)OC3)cc1 (stereo not given),n,n,n,n,n
CCC/C=C/c1ccc(CN2C(C)C(=O)N(Cc3cn(CCC4OCCCO4)nn3)CCS2(=O)=O)cc1 (stereo not given),n,n,n,n,x
CN(Cc1ccc(Cl)c(Cl)c1)C(=O)C1CC(=O)N(c2ccc3c(c2)OCCO3)C1 (stereo not given),n,n,n,n,x
Cc1c(C(=O)NCCC2=CCCCC2)oc2ccc(S(=O)(=O)N3CCOCC3)cc12,n,n,37,n,n
O=C(CSc1nc2ccccc2c(=O)n1-c1ccccc1F)NC1CC1,n,n,n,n,n
CN1/C(=C\C(=O)COC(=O)Cn2nnc(-c3ccccc3)n2)C(C)(C)c2ccccc21,39,n,n,n,n
C(=N/n1c2ccccc2c2ccccc21)/c1ccco1,n,n,51,n,n
CCc1ccc(/C=C2\SC(=S)N(CCCC(=O)Nc3ccccn3)C2=O)cc1,n,n,47,n,n
Cc1c(Cl)cccc1NS(=O)(=O)c1ccc2c(c1)C1C=CCC1C(c1ccc(C(=O)O)cc1)N2 (stereo not given),n,n,n,9.2,n
Cc1c(C)n(C)c2ccc(C(=O)NCCCN(C)C3CCCCC3)cc12,n,n,38,n,n
SMILES,MT1-MMP act inh,TbMetRS inhib,SKN-1 block,Rin1-Abl PPI inh,Arr AP2 block
O=c1c2ccccc2oc2ccc(Oc3ccccc3)cc12,n,n,41,n,n
O=C1CN(C(=O)CSc2ccccn2)c2ccccc2N1,n,n,n,n,n
O=C(CSc1nc(-c2ccco2)cc(C(F)(F)F)n1)NN1CCOCC1,n,n,n,n,n
COc1cnc(-c2ccccn2)nc1Oc1ccccc1Cl,n,n,n,n,n
Cc1c(-c2nc(-c3cccnc3)no2)cccc1[N+](=O)[O-],n,n,42,n,n
CN1CCN(/N=C/c2ccc(OCc3ccccc3)cc2)CC1,n,n,50,n,n
CN(CC(=O)Nc1cccc(F)c1)C(=O)CC1CC2CCC1C2 (stereo not given),n,n,36,n,n
